Assay results from ChEMBL document CHEMBL2029288, “Coumarin-trioxane hybrids: synthesis and evaluation as a new class of antimalarial scaffolds” (Bioorg Med Chem Lett, 2012).
Converted amounts (≈) assume the structure as drawn. Values belong to the molecule of their own block, whether it stands above or below them.

Experiments:
Plasmodium falciparum = test: Antimalarial activity against chloroquine-sensitive Plasmodium falciparum 3D7 after 72 hrs by MSF assay; type: functional, organism-based; conditions: 3D7, 72 h
Procedure, shortened: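 Parasites in 1% cell suspension at 0.8–1% initial parasitaemia, exposed to compounds in duplicate wells for 72 h at 37 °C under 5% CO2 in air. SYBR Green-I then added for 1 h at 37 °C; fluorescence read at excitation 485 ± 20 nm, emission 530 ± 20 nm. Signal expressed as percent of untreated controls; IC50 by logit regression. Chloroquine standard.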

[1] = test system: Plasmodium yoelii nigeriensis; test: Antimalarial activity against multi drug-resistant Plasmodium yoelii nigeriensis infected in Swiss mouse assessed as suppression in parasitemia at 96 mg/kg, po on day 4; type: functional
Procedure, shortened: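 Peters's 4-day suppressive test in Swiss mice infected with P. yoelii nigeriensis. Compound given orally at 96 mg/kg/day for 4 days; parasitaemia suppression scored on day 4.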

SMILES: C=C(c1ccc(C)cc1)C1COC(c2cc(C)c3oc(=O)c(C(=O)OC)cc3c2)OO1 (centres undefined)
IC50 (Plasmodium falciparum): 0.361 µg/mL (≈ 0.853 µM)

SMILES: C=C(c1ccc(C)cc1)C1COC(c2cc(C)c3oc(=O)c(C(=O)OCC)cc3c2)OO1 (centres undefined)
IC50 (Plasmodium falciparum): 0.262 µg/mL (≈ 0.601 µM) | Activity [1]: 41.14%

SMILES: C=C(c1ccc(C)cc1)C1COC(c2cc(C(C)CC)c3oc(=O)c(C(=O)OC)cc3c2)OO1 (centres undefined)
IC50 (Plasmodium falciparum): 0.132 µg/mL (≈ 0.284 µM)

SMILES: C=C(c1ccc(C)cc1)C1COC(c2cc(C(C)CC)c3oc(=O)c(C(=O)OCC)cc3c2)OO1 (centres undefined)
IC50 (Plasmodium falciparum): 0.0393 µg/mL (≈ 0.0821 µM)

SMILES: C=C(c1ccc(Br)cc1)C1COC(c2cc(C)c3oc(=O)c(C(=O)OC)cc3c2)OO1 (centres undefined)
IC50 (Plasmodium falciparum): 0.306 µg/mL (≈ 0.628 µM)

SMILES: C=C(c1ccc(Br)cc1)C1COC(c2cc(C)c3oc(=O)c(C(=O)OCC)cc3c2)OO1 (centres undefined)
IC50 (Plasmodium falciparum): 0.246 µg/mL (≈ 0.49 µM)

SMILES: C=C(c1ccc(Br)cc1)C1COC(c2cc(C(C)CC)c3oc(=O)c(C(=O)OC)cc3c2)OO1 (centres undefined)
IC50 (Plasmodium falciparum): 0.076 µg/mL (≈ 0.144 µM)

SMILES: C=C(c1ccc(Br)cc1)C1COC(c2cc(C(C)CC)c3oc(=O)c(C(=O)OCC)cc3c2)OO1 (centres undefined)
IC50 (Plasmodium falciparum): 0.11 µg/mL (≈ 0.203 µM)

SMILES: C=C(c1ccc(F)cc1)C1COC(c2cc(C)c3oc(=O)c(C(=O)OC)cc3c2)OO1 (centres undefined)
IC50 (Plasmodium falciparum): > 0.5 µg/mL

SMILES: C=C(c1ccc(F)cc1)C1COC(c2cc(C)c3oc(=O)c(C(=O)OCC)cc3c2)OO1 (centres undefined)
IC50 (Plasmodium falciparum): > 0.5 µg/mL

SMILES: C=C(c1ccc(F)cc1)C1COC(c2cc(C(C)CC)c3oc(=O)c(C(=O)OC)cc3c2)OO1 (centres undefined)
IC50 (Plasmodium falciparum): 0.203 µg/mL (≈ 0.433 µM)

SMILES: C=C(c1ccc(F)cc1)C1COC(c2cc(C(C)CC)c3oc(=O)c(C(=O)OCC)cc3c2)OO1 (centres undefined)
IC50 (Plasmodium falciparum): 0.117 µg/mL (≈ 0.242 µM)

IC50 (Plasmodium falciparum): 0.0004 µg/mL (≈ 0.00134 µM)
SMILES: CO[C@H]1O[C@@H]2O[C@@]3(C)CC[C@H]4[C@H](C)CC[C@@H]([C@H]1C)[C@@]24OO3 [ARTEMETHER]
